Tests used:
Mus musculus [1] = assay: Tested for anticonvulsant activity by measuring its ability to protect against NMDLA(340 mg/kg) induced convulsions at the time of peak effect of 4h.; assay type: functional
Mus musculus [2] = assay: Tested for anticonvulsant activity by measuring its ability to protect against bicuculline (2.7 mg/kg) induced convulsions at the time of peak effect of 4h.; assay type: functional
Mus musculus [3] = species: Mus musculus; assay: Tested for anticonvulsant activity by measuring its ability to protect against electric shock in maximal electroshock seizure (MES) test at the time of peak effect of 4 hr; assay type: functional
Mus musculus [4] = assay: Tested for anticonvulsant activity by measuring its ability to protect against pentetrazole (85 mg/kg) induced convulsions at the time of peak effect of 4h.; assay type: functional
Summary of the method: (§1)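 Groups of eight male OF-1 mice (22-25 g) received the test compound ip (10 mL/kg) at doses up to 100 mg/kg. At the MES-derived time of peak effect, pentetrazole 85 mg/kg in 0.9% NaCl was given sc and protection against convulsions recorded. ED50 and 95% confidence intervals were computed by Litchfield–Wilcoxon.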

Mus musculus [5] = assay: Tested for anticonvulsant activity by measuring its ability to protect against strychnine(1.2 mg/kg) induced convulsions at the time of peak effect of 4 hr; assay type: functional
[6] = Neurotoxicity was evaluated at a time of peak effect of 4 hr; assay type: toxicity; conditions: mouse
[7] = Partition coefficient in 1-octanol phosphate buffer at pH 7.40; assay type: physicochemical; conditions: pH 7.4
Summary of the method: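 Shake-flask partition between 1-octanol and phosphate buffer at pH 7.40.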

[8] = Partition coefficient (logP); assay type: physicochemical; conditions: octanol/water
Summary of the method: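 log P obtained by extrapolation from RP-HPLC log k′. The basis is a correlation of log k′ with shake-flask log P in 1-octanol/phosphate buffer pH 7.40, built from reference compounds.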

Mus musculus [9] = species: Mus musculus; assay: Tested for anticonvulsant activity by measuring rate of mice protected against electric shock applied at 0.5 hr after injection in maximal electroshock seizure (MES) test; out of 6; assay type: functional
Summary of the method: (§2)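 Screen in male OF-1 mice (22-25 g), groups of six or seven, given 30 mg/kg ip at 10 mL/kg. Corneal electroshock (50 mA, 60 Hz, 0.2 s) was applied 0.5 or 3 h post-injection. Protection was scored as abolition of hind limb tonic extension and reported as the rate of protected mice.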

Mus musculus [10] = species: Mus musculus; assay: Tested for anticonvulsant activity by measuring rate of mice protected against electric shock applied at 3 hr after injection in maximal electroshock seizure (MES) test; out of 7; assay type: functional; summary of the method: as §2
Rattus norvegicus = assay: Urinary volume excreted over 4 hr by rats after oral administration of 30 mg/kg; assay type: functional, Urine
Summary of the method: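 Male Wistar rats (193-229 g) were dosed orally with 30 mg/kg in 0.9% NaCl/0.1% methocel at 40 mL/kg; three rats shared a metabolism cage. Urine was collected over 4 h and expressed as mL/kg.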

Mus musculus [11] = species: Mus musculus; assay: Tested for anticonvulsant activity by measuring rate of mice protected against electric shock applied at 3 h after injection in maximal electroshock seizure (MES) test; out of 6; assay type: functional; summary of the method: as §2
Mus musculus [12] = assay: Tested for anticonvulsant activity by measuring its ability to protect against strychnine(1.2 mg/kg) induced convulsions at the time of peak effect of 3h; assay type: functional
Summary of the method: (§3)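 OF-1 male mice, eight per group, were given compound ip at up to 100 mg/kg. At the MES time of peak effect, a convulsant in 0.9% NaCl was injected sc; bicuculline was dissolved in warmed 0.1 N HCl/0.9% NaCl and used within 30 min. ED50 with 95% CI was computed by Litchfield–Wilcoxon.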

Mus musculus [13] = assay: Tested for anticonvulsant activity by measuring its ability to protect against NMDLA(340 mg/kg) induced convulsions at the time of peak effect of 3h.; assay type: functional; summary of the method: as §3
Mus musculus [14] = assay: Tested for anticonvulsant activity by measuring its ability to protect against bicuculline (2.7 mg/kg) induced convulsions at the time of peak effect of 3h.; assay type: functional
Summary of the method: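 Male OF-1 mice (22-25 g), eight per group, given the test compound ip (10 mL/kg) at doses up to 100 mg/kg. Bicuculline 2.70 mg/kg, dissolved in warmed 0.1 N HCl plus 0.9% NaCl (10 mL/kg) and used within 30 min, was injected sc at the MES time of peak effect. Protection scored; ED50 with 95% CI by Litchfield–Wilcoxon.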

Mus musculus [15] = species: Mus musculus; assay: Tested for anticonvulsant activity by measuring its ability to protect against electric shock in maximal electroshock seizure (MES) test at the time of peak effect of 3h; assay type: functional
Summary of the method: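 Male OF-1 mice (22-25 g) were dosed ip at 10 mL/kg and tested at the peak-effect time. Corneal electroshock was 50 mA, 60 Hz, 0.2 s; protection meant abolition of hind limb tonic extension. Groups of eight mice received varying doses. ED50 with 95% CI was computed by Litchfield–Wilcoxon.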

Mus musculus [16] = assay: Tested for anticonvulsant activity by measuring its ability to protect against pentetrazole (85 mg/kg) induced convulsions at the time of peak effect of 3h.; assay type: functional; summary of the method: as §3
[17] = Neurotoxicity was evaluated at a time of peak effect of 3h; assay type: toxicity; conditions: mouse
Mus musculus [18] = assay: Tested for anticonvulsant activity by measuring its ability to protect against strychnine(1.2 mg/kg) induced convulsions at the time of peak effect of 2 hr; assay type: functional; summary of the method: as §3
Mus musculus [19] = assay: Tested for anticonvulsant activity by measuring its ability to protect against NMDLA(340 mg/kg) induced convulsions at the time of peak effect of 2 hr.; assay type: functional; summary of the method: as §3
Mus musculus [20] = species: Mus musculus; assay: Tested for anticonvulsant activity by measuring its ability to protect against electric shock in maximal electroshock seizure (MES) test at the time of peak effect of 2 hr
Mus musculus [21] = assay: Tested for anticonvulsant activity by measuring its ability to protect against pentetrazole (85 mg/kg) induced convulsions at the time of peak effect of 2 hr.; assay type: functional; summary of the method: as §1
Mus musculus [22] = assay: Tested for anticonvulsant activity by measuring its ability to protect against bicuculline (2.7 mg/kg) induced convulsions at the time of peak effect of 2 hr.; assay type: functional; summary of the method: as §3

| logP [8] | SMILES | No. of mice protected (Mus musculus [9]) | No. of mice protected (Mus musculus [10]) | Diuresis (Rattus norvegicus) | No. of mice protected (Mus musculus [11]) | other results |
| --- | --- | --- | --- | --- | --- | --- |
| 1.97 | O=[N+]([O-])/C=C(\NC1CCCCCC1)NS(=O)(=O)c1cnccc1NC1CCCCC1 | 0 | 5 | 20 mL/kg | – | – |
| 2.57 | O=[N+]([O-])/C=C(\NC1CCCCCCC1)NS(=O)(=O)c1cnccc1NC1CCCCCC1 | 1 | 4 | 23 mL/kg | – | – |
| 1.66 | Cc1cccc(Nc2ccncc2S(=O)(=O)N/C(=C/[N+](=O)[O-])NC2CCCCC2)c1 | 1 | – | 29 mL/kg | 2 | – |
| 2.27 | O=[N+]([O-])/C=C(\NC1CCCCCCC1)NS(=O)(=O)c1cnccc1NC1CCCCC1 | 2 | 4 | 21 mL/kg | – | – |

More lines, now with the values behind:

| SMILES | logP [8] | No. of mice protected (Mus musculus [9]) | No. of mice protected (Mus musculus [10]) | Diuresis (Rattus norvegicus) | No. of mice protected (Mus musculus [11]) | other results |
| --- | --- | --- | --- | --- | --- | --- |
| O=S(=O)(NC(=S)NC1CCCCC1)c1cnccc1NC1CCCCCCC1 | – | – | – | – | – | ED50 (Mus musculus [1]): > 100 mg/kg; ED50 (Mus musculus [2]): > 100 mg/kg; ED50 (Mus musculus [3]): 1.19 mg/kg; ED50 (Mus musculus [4]): > 100 mg/kg; ED50 (Mus musculus [5]): > 100 mg/kg; TD50 at 4 h [6]: 147 mg/kg |
| CC(C)N/C(=C\[N+](=O)[O-])NS(=O)(=O)c1cnccc1NC1CCCC1 | – | – | – | – | – | logD [7]: 0.538 |
| O=[N+]([O-])/C=C(\NC1CCCCCC1)NS(=O)(=O)c1cnccc1NC1CCCCCC1 | 2.3 | 1 | – | 25 mL/kg | 5 | – |
| CCNc1ccncc1S(=O)(=O)N/C(=C/[N+](=O)[O-])NC(C)C | – | – | – | – | – | logD [7]: -0.482 |
| O=[N+]([O-])/C=C(\NC1CCCCC1)NS(=O)(=O)c1cnccc1NC1CCCCCCC1 | 2.31 | 1 | 7 | 22 mL/kg | – | ED50 (Mus musculus [12]): > 100 mg/kg; ED50 (Mus musculus [13]): > 100 mg/kg; ED50 (Mus musculus [14]): > 100 mg/kg; ED50 (Mus musculus [15]): 8.25 mg/kg; ED50 (Mus musculus [16]): > 100 mg/kg; TD50 at 3 h [17]: 114 mg/kg |
| O=[N+]([O-])/C=C(\NC1CCCCCC1)NS(=O)(=O)c1cnccc1NC1CCCCCCC1 | 2.59 | 2 | – | 20 mL/kg | 5 | – |
| O=[N+]([O-])/C=C(\NC1CCCCC1)NS(=O)(=O)c1cnccc1NC1CCCCCC1 | 1.99 | 1 | – | 18 mL/kg | 5 | – |
| Cc1cccc(Nc2ccncc2S(=O)(=O)N/C(=C/[N+](=O)[O-])NC(C)C)c1 | – | – | – | – | – | logD [7]: 1.12 |
| O=[N+]([O-])/C=C(\NC1CCCCCCC1)NS(=O)(=O)c1cnccc1NC1CCCCCCC1 | 2.86 | 0 | 3 | 22 mL/kg | – | – |
| O=[N+]([O-])/C=C(\NC1CCCCC1)NS(=O)(=O)c1cnccc1NC1CCCCC1 | 1.67 | 0 | 4 | 20 mL/kg | – | – |
| O=C1NC(=O)C(c2ccccc2)(c2ccccc2)N1 [PHENYTOIN] | – | – | – | – | – | ED50 (Mus musculus [18]): > 100 mg/kg; ED50 (Mus musculus [19]): > 100 mg/kg; ED50 (Mus musculus [20]): 9.51 mg/kg; ED50 (Mus musculus [21]): > 100 mg/kg; ED50 (Mus musculus [22]): > 100 mg/kg |
| Cc1cccc(Nc2ccncc2S(=O)(=O)NC(=O)NC(C)C)c1 [TORSEMIDE] | – | 0 | – | 88 mL/kg | 0 | – |
